In the library only some 1.2% were active in any assay of this set; here they are far more common.
FXIIa inh: human FXIIa protease inhibitors, primary screen, biochemical, 1536-well | purified FXIIa, Boc-QGR-AMC fluorogenic substrate, 2 h | Coagulation factor XII (Homo sapiens), P00748 | AID 800, 2007 | 0.3% of 220,000 active | inhibition, % at 5 µM; in the data active = inhibition above about 40%;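 note: 0% = enzyme with no compound and 100% = blank without enzyme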
FXIa inh 1536: human FXIa protease inhibitors, primary screen, biochemical, 1536-well; Coagulation factor XI (Homo sapiens), P03951; purified FXIa, Boc-Glu-Ala-Arg-AMC fluorogenic substrate; inhibition, % at 5 µM; 0.14% of 220,000 active; AID 798, 2007;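 active = inhibition of at least 40%; inactive = inhibition below 40%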;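 note: fluorescence of freed AMC excited at 355 nm; 0% = enzyme without compound and 100% = no enzyme blank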
DTT redox prof: compounds producing H2O2 with reducing agent – biochemical, NIH compound library profiling, artefact control for MLSCN library redox annotation, primary screen | DTT-dependent redox cycling H2O2, phenol red/HRP absorbance; 100% = 100 µM peroxide control, 0% = buffer | activation, % at 10 µM | 0.03% of 200,000 active;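 active = activation of at least 50% relative to the plate's high and low controls in the primary single-dose screen; inactive = activation below 50%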;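 note: compound incubated with DTT at 0.8 mM final as the reducing agent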
S1P3 antag: S1P3 receptor antagonists, primary screen, cell-based | Sphingosine 1-phosphate receptor 3 (Homo sapiens), Q99500 | CHO S1P3 NFAT-BLA reporter, FRET fluorescence, antagonist mode | inhibition, % at 4.98 µM | 0.27% of 170,000 active | AID 485, 2006;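 active = inhibition above the plate cutoff, the mean inhibition of test wells on that plate plus 3 SD, cut at about 28% in these data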;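 note: cells challenged with S1P at its EC80 of 0.8 µM; blue over green emission ratio from cleaved BLA substrate after 4 h stimulation; 0% = S1P-stimulated wells and 100% = unstimulated DMSO-only wells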
Target sequence (Q99500 whole entry, looked up): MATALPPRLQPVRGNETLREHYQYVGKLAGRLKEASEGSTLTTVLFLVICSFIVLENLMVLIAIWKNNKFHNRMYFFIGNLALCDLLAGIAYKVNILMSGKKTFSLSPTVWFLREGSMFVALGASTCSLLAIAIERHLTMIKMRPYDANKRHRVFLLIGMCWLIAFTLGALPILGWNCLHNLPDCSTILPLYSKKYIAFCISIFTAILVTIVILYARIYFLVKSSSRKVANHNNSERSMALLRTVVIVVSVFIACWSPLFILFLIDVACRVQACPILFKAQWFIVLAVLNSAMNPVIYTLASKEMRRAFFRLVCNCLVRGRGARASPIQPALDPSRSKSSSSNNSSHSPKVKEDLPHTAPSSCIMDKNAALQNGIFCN
KLK5 inh: human KLK5 protease inhibitors, primary screen, biochemical, 1536-well. 0.59% of 210,000 active. recombinant hK5, fluorogenic AMC substrate cleavage. Kallikrein-5 (Homo sapiens), Q9Y337. inhibition, % at 5 µM;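 active = inhibition of 40% or more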;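 note: 0% = enzyme controls without compound and 100% = no-enzyme blanks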
Target sequence (Q9Y337 67-293 limits assumed): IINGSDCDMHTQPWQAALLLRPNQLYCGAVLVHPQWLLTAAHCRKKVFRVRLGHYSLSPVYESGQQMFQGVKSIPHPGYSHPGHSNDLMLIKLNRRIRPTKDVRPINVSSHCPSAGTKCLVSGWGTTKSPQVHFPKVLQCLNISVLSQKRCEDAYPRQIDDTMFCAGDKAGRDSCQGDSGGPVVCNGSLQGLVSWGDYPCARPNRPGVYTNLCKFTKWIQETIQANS
Thrombin inh: human alpha-thrombin inhibitors, primary screen, counter-screen for coagulation protease inhibitor project, biochemical, 1536-well, fluorogenic AMC substrate. Prothrombin (Homo sapiens), P00734. Boc-VPR-AMC fluorogenic substrate cleavage. inhibition, % at 5 µM. 0.26% of 220,000 active. AID 1046, 2008;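 active = inhibition at or above 40%; inactive = inhibition below 40%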;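 note: 0% = enzyme with no compound and 100% = wells without enzyme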
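System: human alpha-thrombin protein; Compound dosing: one concentration per compound, 5 µM, with 0.2% DMSO; Timing: reaction at room temperature; Technique: AMC fluorescence, 355/460 nm; Controls: enzyme without compound as high, wells lacking enzyme as low.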
* = called active by the depositor; nt = no result shown.

SMILES | FXIIa inh | FXIa inh 1536 | DTT redox prof | S1P3 antag | KLK5 inh | Thrombin inh
Cc1ccc(OCCOCCN2CCN(C)CC2)c([N+](=O)[O-])c1 | 9.3 | 5.6 | -0.7 | -8.5 | 5.4 | -9.4
COCCOC(=O)C(C#N)c1nc2ccccc2nc1N1CCN(Cc2ccccc2)CC1 (stereo not drawn) | 9.3 | 1.9 | -0.9 | 17.1 | 4.3 | -3.8
Cc1ccc(C(=O)N2CCCCC2C(=O)O)o1 (stereo not drawn) | 7.7 | -3.7 | -0.1 | -21.8 | 1.6 | -1.9
CC(Cc1ccccc1)NC(=O)c1cc([N+](=O)[O-])ccc1Cl (stereo not drawn) | 0.2 | -12.2 | nt | -6.0 | 2.9 | -15.8
Cc1ccc2c(c1)N(Cc1cccc(Cl)c1)C(=O)c1cccnc1O2 | 0.5 | 0.1 | -0.7 | -18.8 | -5.7 | -0.1
C=CCOC(=O)C(C#N)c1nc2ccccc2nc1N1CCN(Cc2ccccc2)CC1 (stereo not drawn) | -8.2 | 3.0 | 0.3 | -13.5 | 45.6* | 6.3
S=C(N/N=C1\C2CN3CCN(C2)CC1(c1ccccc1)C3)Nc1ccccc1 | 0.7 | -5.7 | 0.1 | -5.8 | -22.9 | -13.5
Cc1ccnc(NC(=O)CCCOc2ccc(Cl)cc2C)c1 | 26.8 | 34.7 | -3.5 | -23.5 | 41.3* | 6.0
O=C1CC(N2CCC(c3nc4ccccc4o3)CC2)C(=O)N1c1ccc(Cl)c(C(F)(F)F)c1 (stereo not drawn) | -7.7 | 41.9* | 1.6 | 18.2 | -21.2 | -3.8
O=C(CSc1nnc(-c2cccnc2)n1Cc1ccco1)N1c2ccccc2Sc2ccccc21 | 10.9 | -1.4 | 0.5 | 91.2* | 13.8 | -4.5
CC(=O)Nc1c(C(=O)O)[nH]c2ccccc12 | 18.4 | 6.5 | 3.1 | 7.4 | 72.5* | 3.8
O=C(N/N=C/c1ccc(OCc2ccccc2)cc1)c1ccncc1 | 0.1 | -4.8 | -0.7 | -11.1 | -5.4 | -5.9
CS(=O)(=O)N1CCC(Oc2ccccc2C(=O)N2CCN(CC3CC3)CC2)CC1 | 3.4 | 0.4 | -0.9 | -9.9 | 0.1 | -8.3
COc1ccc(-c2coc3cc(O)ccc3c2=O)cc1OC | 25.8 | 2.1 | -0.2 | -19.1 | 43.0* | 6.7
COc1ccc(CCNCc2ccc(OCC(=O)N3CCCCC3)c(OC)c2)cc1OC | 5.5 | -6.0 | 2.3 | -11.4 | -4.2 | -5.3
Cc1cc(C)nc(SCCS(=O)(=O)Cc2ccccc2)n1 | 19.9 | 8.2 | 2.6 | 16.1 | 114.9* | 20.6
Cc1ccc(N(CC(=O)NC(C)(C)C)C(=O)CNC(=O)c2cccs2)cc1C | 9.1 | 10.1 | -0.6 | 0.2 | 1.7 | -8.7
Cc1ccc(F)c(C2C3C=CCC(c4cccc(-c5ccc(N(C)C)cc5)c4)C3C(=O)N2Cc2ccccc2)c1 (stereo not drawn) | 4.7 | 0.9 | nt | nt | 2.2 | -0.3
Cc1nc(C)c(C(=O)NNS(=O)(=O)c2ccc3ccccc3c2)s1 | 9.1 | 4.1 | 0.2 | 2.4 | -14.3 | -7.9
CCc1c(C)nc2ncnn2c1N1CCC(C(=O)Nc2ccc(C)cc2)CC1 | 11.1 | 1.3 | 0.1 | -4.4 | -9.1 | -5.9
CC1CCOC2(O1)C(=O)Nc1ccccc12 (stereo not drawn) | 66.5* | 31.4 | -0.7 | -22.3 | 41.0* | 21.9
Clc1ccc(-c2nc(-c3cc4cc(Cl)ccc4o3)cs2)cc1 | 0.5 | -3.9 | nt | -8.1 | -2.4 | -6.2
CN(C)c1ccc(/C=C/c2ccc3c4ccccc4ccc3[n+]2-c2ccccc2)cc1 | 5.2 | 0.1 | -1.0 | 55.2* | 12.4 | -1.0
Cn1ncc(Oc2ccc([N+](=O)[O-])cc2)c(Cl)c1=O | 42.3* | 25.1 | nt | -2.8 | 70.8* | -1.4
O=C(NCc1ccccc1)C1=C[C@@H](c2coc3ccccc3c2=O)C[C@@H](OCCCCO)O1 | 13.8 | 1.4 | -0.3 | -24.5 | 6.1 | 41.4*
SMILES | FXIIa inh | FXIa inh 1536 | DTT redox prof | S1P3 antag | KLK5 inh | Thrombin inh
CC(=O)c1ccc(OCCOc2ccc(C#N)cc2)cc1 | 3.1 | -2.5 | nt | -1.1 | -4.2 | -7.3
S=C(NCc1cccs1)NCC1CCCO1 (stereo not drawn) | 24.9 | 26.0 | -1.6 | -0.8 | 13.7 | 60.1*
Cc1ccnc(NC(=O)c2ccc([N+](=O)[O-])o2)c1 | 10.1 | 12.2 | 1.2 | nt | 19.8 | 100.9*
Cc1cccc(C)c1NC(=S)NC(C)CCc1ccccc1 (stereo not drawn) | 3.5 | -1.1 | 0.1 | -2.6 | -15.2 | -16.4
O=C(O)Cc1ccccc1C(=O)O | -4.0 | -14.2 | -0.5 | -11.1 | -24.5 | 43.8*
CN(CCOc1ccccc1)S(=O)(=O)c1ccc2oc3ccccc3c2c1 | -5.2 | 3.1 | 2.8 | nt | 4.4 | -2.2
Cc1c(C(=O)N2CCOCC2)sc2ncnc(N3CCc4ccccc4C3)c12 | 45.2* | 16.5 | 2.7 | 10.2 | 7.5 | 1.7
CCCCN1C(=O)/C(=C/C=C2\Oc3ccccc3N2CC)SC1=S | 8.2 | 1.2 | -0.2 | -3.6 | 4.4 | -2.3
CCCCn1nnc(NC(=O)COc2ccc(Cl)c(C)c2)n1 | 7.2 | 0.2 | 0.6 | nt | 104.1* | 9.9
O=C(NCc1ccccc1)C1=C[C@H](c2coc3ccccc3c2=O)C[C@H](OCCCCO)O1 | 6.9 | 1.8 | -1.5 | -2.9 | 2.9 | -0.4
CC(=O)c1ccc(S(=O)(=O)Nc2ccc(-c3cn4c(n3)SCC4)cc2)cc1 | 5.4 | -0.1 | -1.6 | 3.3 | 4.3 | 42.0*
CCOC(=O)c1ccc(N2C(=O)c3n[nH]c(-c4ccco4)c3C2c2cccc([N+](=O)[O-])c2)cc1 (stereo not drawn) | 17.6 | 4.7 | 0.1 | 5.0 | 9.6 | -2.4
CCOc1ccc(NC(=O)CCSc2nnc(C)s2)cc1 | 24.4 | 18.8 | -3.0 | nt | 46.5* | 21.5
C=CC#CC1(O)CC(C)N(C)CC1C (stereo not drawn) | 27.6 | 28.2 | 0.6 | -16.1 | 45.6* | 30.6
C=CCNC(=S)Nc1ccc(OC)c(S(=O)(=O)N2CCOCC2)c1 | 2.2 | -6.5 | -0.3 | -13.8 | 9.4 | 2.3
CC(C)C(=O)n1nc(-c2cccnc2)nc1NCc1cccs1 | -2.8 | 13.1 | -0.2 | -0.1 | -5.7 | 99.7*
COc1ccccc1NC(=S)N(Cc1ccco1)Cc1cc2cc(C)ccc2[nH]c1=O | 16.4 | 13.8 | -0.1 | 1.0 | 38.3 | 47.7*
CCOC(=O)CSc1nnc(CNC(=O)c2ccc(S(=O)(=O)N3CCCC3)cc2)n1C | 3.6 | 3.0 | 3.1 | -11.5 | 47.9* | 48.2*
Oc1ccc(-c2cn3c(n2)SCC3)cc1 | 12.3 | -5.2 | -0.5 | nt | -18.2 | 4.6
CC1=C(C(=O)Nc2cccc(C)c2C)C(c2cccs2)NC(=S)N1 (stereo not drawn) | 7.8 | 1.1 | 0.3 | -4.2 | 2.9 | -11.6
CCOC(=O)c1sc(N)c(C#N)c1CSc1nc2ccc(OCC)cc2[nH]1 | -13.3 | -6.6 | 1.0 | -15.8 | -3.2 | -15.2
COc1ccc(CN(C)C(=S)Nc2ccc(Cl)cc2)cc1 | 42.4* | 27.2 | -0.5 | 12.7 | 30.0 | -0.6
COc1ccc(C2N(c3ccccc3)CCN2c2ccccc2)cc1O | 45.8* | 33.9 | -0.9 | -0.5 | 18.5 | 8.6
